Activity calls are given as the source filed them. The calls are words filed in the database; no cut-off is given here.
How the values were obtained:
Cytochrome P450 3A4 [1] = molecular target: T1, Cytochrome P450 3A4 (Homo sapiens, UniProt P08684); experiment: Inhibition of CYP3A4 (unknown origin) using 7-benzyloxy-resorufin as substrate; type: ADME
[2] = molecular target: T2, Calcitonin gene-related peptide type 1 receptor (Homo sapiens, UniProt O60894+Q16602); experiment: Binding affinity to CGRP receptor (unknown origin)
T2 sequence (Q16602 whole entry, one chain of several): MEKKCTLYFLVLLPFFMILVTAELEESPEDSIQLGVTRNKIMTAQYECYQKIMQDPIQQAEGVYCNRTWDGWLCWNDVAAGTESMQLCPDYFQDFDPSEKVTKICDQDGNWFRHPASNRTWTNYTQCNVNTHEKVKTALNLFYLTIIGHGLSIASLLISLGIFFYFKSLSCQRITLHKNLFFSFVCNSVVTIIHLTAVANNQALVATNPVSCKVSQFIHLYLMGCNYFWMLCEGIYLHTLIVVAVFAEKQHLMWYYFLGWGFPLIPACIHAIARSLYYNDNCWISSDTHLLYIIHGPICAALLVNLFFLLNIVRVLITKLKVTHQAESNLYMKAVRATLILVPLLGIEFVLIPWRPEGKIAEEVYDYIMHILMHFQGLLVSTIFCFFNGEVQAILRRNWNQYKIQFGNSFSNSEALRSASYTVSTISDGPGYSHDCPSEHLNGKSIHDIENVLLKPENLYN

Cytochrome P450 3A4 [3] = molecular target: T1, Cytochrome P450 3A4; experiment: (§1) Inhibition of CYP3A4 (unknown origin) using 7-benzyloxy-4-trifluoromethylcoumarin as substrate; type: ADME
[4] = molecular target: Calcitonin gene-related peptide type 1 receptor (Homo sapiens) (UniProt Q16602); experiment: (§2) Antagonist activity at CGRP receptor in human SK-N-MC cells assessed as inhibition of […]-induced cAMP production; type: functional, cell-based
Calcitonin gene-related peptide type 1 receptor (Homo sapiens), sequence (Q16602 whole entry): as the sequence (Q16602 whole entry, one chain of several) above
How it was run: (§3)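 Concentration-dependent inhibition of CGRP-stimulated cAMP production measured in SK-N-MC cells expressing the human CGRP receptor. Value reported as EC50.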

[5] = Reversal of CGRP-induced dilation on human intracranial arteries; type: functional, Artery
How it was run: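 Ex vivo human intracranial artery rings were mounted between two wire hooks on a force transducer to record tone. Rings were precontracted with 10 mM KCl and fully dilated with 1 nM haCGRP. Dilation was then reversed by cumulative half-log additions of antagonist.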

[6] = molecular target: T2, Calcitonin gene-related peptide type 1 receptor; experiment: as §2; type: functional, cell-based; how it was run: as §3
[7] = Bioavailability in rabbit at 0.6 mg/kg administered intranasally; type: ADME, organism-based, Oryctolagus cuniculus; conditions: in vivo, inhaled or intranasal
How it was run: (§4)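 Rabbits were dosed intranasally with a spray of a 10 mg/mL aqueous solution of the HCl salt, at 0.6 mg/kg. […] Intranasal bioavailability was derived from these plasma levels.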

Salmonella typhimurium = experiment: Genotoxicity in Salmonella typhimurium by Ames test; type: toxicity, organism-based; conditions: salmonella enterica subsp. enterica serovar typhimurium
[8] = Aqueous solubility of the compound at pH 4.0 to 6.2; type: physicochemical; conditions: aqueous solution
[9] = molecular target: T3, Nuclear receptor subfamily 1 group I member 2 (Homo sapiens, UniProt O75469); experiment: Activation of PXR (unknown origin)
T3 sequence (O75469 whole entry): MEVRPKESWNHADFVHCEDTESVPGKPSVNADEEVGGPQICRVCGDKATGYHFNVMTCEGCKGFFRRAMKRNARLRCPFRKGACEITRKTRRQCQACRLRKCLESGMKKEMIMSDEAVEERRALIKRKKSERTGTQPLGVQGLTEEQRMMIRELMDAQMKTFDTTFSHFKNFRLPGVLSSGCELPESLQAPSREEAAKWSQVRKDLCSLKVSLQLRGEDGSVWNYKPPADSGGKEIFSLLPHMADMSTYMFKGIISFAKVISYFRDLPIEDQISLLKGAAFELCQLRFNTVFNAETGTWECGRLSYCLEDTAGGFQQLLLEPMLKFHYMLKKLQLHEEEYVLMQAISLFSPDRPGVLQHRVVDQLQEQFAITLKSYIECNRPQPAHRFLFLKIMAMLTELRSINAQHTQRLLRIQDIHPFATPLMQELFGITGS

[10] = Tmax in rabbit at 0.6 mg/kg administered intranasally; type: ADME, organism-based, Oryctolagus cuniculus; design: dose 0.6 mg/kg; conditions: in vivo, inhaled or intranasal; how it was run: as §4
CYP3A4 = CYP3A4 (Homo sapiens, UniProt P08684); experiment: as §1; type: ADME; conditions: probe 7-benzyloxy-4-trifluoromethylcoumarin
CYP3A4, sequence (P08684 whole entry): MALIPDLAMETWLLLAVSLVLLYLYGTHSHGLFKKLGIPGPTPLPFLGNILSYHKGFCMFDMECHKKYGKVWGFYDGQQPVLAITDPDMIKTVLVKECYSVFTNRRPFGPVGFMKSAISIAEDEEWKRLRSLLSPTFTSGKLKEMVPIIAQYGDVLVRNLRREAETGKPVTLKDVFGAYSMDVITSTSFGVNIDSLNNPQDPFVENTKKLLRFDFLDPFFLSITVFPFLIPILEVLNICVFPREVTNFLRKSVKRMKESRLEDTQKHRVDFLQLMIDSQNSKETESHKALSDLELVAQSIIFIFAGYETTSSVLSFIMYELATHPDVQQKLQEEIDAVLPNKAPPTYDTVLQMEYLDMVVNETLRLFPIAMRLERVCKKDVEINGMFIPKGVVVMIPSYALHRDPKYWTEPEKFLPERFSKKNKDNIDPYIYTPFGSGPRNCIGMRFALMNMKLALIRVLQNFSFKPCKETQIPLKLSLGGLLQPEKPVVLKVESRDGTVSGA

[11] = Plasma concentration in marmoset at 0.03 g/kg, sc after 60 mins; type: ADME, organism-based, Callithrix jacchus; conditions: 30 mg/kg
How it was run: (§5)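 Marmosets were anesthetized. Facial blood flow was raised by iv haCGRP (10 µg/kg) given at −30, 15, 60 and 105 min and read by laser Doppler flowmetry. The antagonist (racemate) was given SC at 0 min and compared with vehicle-treated animals, n = 5. Plasma levels were taken at 15, 60 and 105 min.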

[12] = Plasma concentration in marmoset at 0.03 g/kg, sc after 105 mins; type: ADME, organism-based, Callithrix jacchus; conditions: 30 mg/kg; how it was run: as §5
[13] = Plasma concentration in marmoset at 0.03 g/kg, sc after 15 mins; type: ADME, organism-based, Callithrix jacchus; conditions: 30 mg/kg; how it was run: as §5
Callithrix jacchus = experiment: Inhibition of CGRP-induced increases in marmoset facial blood flow at 0.03 g/kg, sc after 60 to 105 mins by doppler flowmetry; type: functional, organism-based; how it was run: as §5

T1 sequence (P08684 whole entry): as above

Compound	IC50 (Cytochrome P450 3A4 [1]) [nM]	Ki [2] [nM]	IC50 (Cytochrome P450 3A4 [3]) [nM]	inhibition [4]	also measured
Cc1cc(C[C@@H](NC(=O)N2CCC(N3Cc4ccccc4NC3=O)CC2)C(=O)N2CCC(N3CCCCC3)CC2)cc2nn[nH]c12				Active	
Cc1cc(C[C@H](NC(=O)N2CCC(N3Cc4ccccc4NC3=O)CC2)C(=O)N2CCC(N3CCCCC3)CC2)cc2cn[nH]c12		27		Active	
Cc1cc(C[C@@H](NC(=O)N2CCC(N3Cc4ccccc4NC3=O)CC2)C(=O)N2CCC(N3CCCCC3)CC2)cc2cn[nH]c12 [listing 2 of 2 here]				Active	
Cc1cc(C[C@@H](NC(=O)N2CCC(N3Cc4ccccc4NC3=O)CC2)C(=O)N2CCC(N3CCCCC3)CC2)cc2cn[nH]c12.Cl					bioavailability [7]: 42%; Activity (Salmonella typhimurium): Non-toxic; solubility [8]: 13 mg/mL; Activity [9]: Not Active; Tmax [10]: 10 min
O=C(N[C@H](Cc1ccc2[nH]ncc2c1)C(=O)N1CCC(N2CCCCC2)CC1)N1CCC(N2Cc3ccccc3NC2=O)CC1				Active	EC50 [5]: 1.2 nM; IC50 (CYP3A4): > 40000 nM
O=C(N[C@H](Cc1cc2oc(=O)[nH]c2cc1Cl)C(=O)N1CCC(N2CCCCC2)CC1)N1CCC(N2Cc3ccccc3NC2=O)CC1	5000	0.28	> 40000	Active	
N#Cc1cc(C[C@@H](NC(=O)N2CCC(N3Cc4ccccc4NC3=O)CC2)C(=O)N2CCC(N3CCCCC3)CC2)cc2oc(=O)[nH]c12		11		Active	
CC(C)c1cc(CC(NC(=O)N2CCC(N3Cc4ccccc4NC3=O)CC2)C(=O)N2CCC(N3CCCCC3)CC2)cc2cn[nH]c12 (racemic)	370	0.22		Active	

Continued by falling Ki [2], values first:

IC50 (Cytochrome P450 3A4 [1]) [nM]	Ki [2] [nM]	IC50 (Cytochrome P450 3A4 [3]) [nM]	inhibition [4]	Compound	also measured
	0.14		Active	O=C(N[C@H](Cc1cc2oc(=O)[nH]c2cc1Br)C(=O)N1CCC(N2CCCCC2)CC1)N1CCC(N2Cc3ccccc3NC2=O)CC1	
5500	0.055	32000	Active	O=C(N[C@H](Cc1cc(I)c2[nH]c(=O)oc2c1)C(=O)N1CCC(N2CCCCC2)CC1)N1CCC(N2Cc3ccccc3NC2=O)CC1	
6900	0.048	> 40000	Active	CCc1cc(CC(NC(=O)N2CCC(N3Cc4ccccc4NC3=O)CC2)C(=O)N2CCC(N3CCCCC3)CC2)cc2c(C)n[nH]c12 (racemic)	
17000	0.039	> 40000	Active	O=C(N[C@H](Cc1cc(Cl)c2[nH]c(=O)oc2c1)C(=O)N1CCC(N2CCCCC2)CC1)N1CCC(N2Cc3ccccc3NC2=O)CC1	
1600	0.032	3500	Active	Cc1cc(C[C@@H](NC(=O)N2CCC(N3Cc4ccccc4NC3=O)CC2)C(=O)N2CCC(N3CCCCC3)CC2)c(Cl)c2cn[nH]c12	
7200	0.023	> 40000	Active	O=C(N[C@H](Cc1cc(Br)c2[nH]c(=O)oc2c1)C(=O)N1CCC(N2CCCCC2)CC1)N1CCC(N2Cc3ccccc3NC2=O)CC1	
7300	0.015	> 40000		Cc1cc(C[C@@H](NC(=O)N2CCC(N3Cc4ccccc4NC3=O)CC2)C(=O)N2CCC(N3CCCCC3)CC2)cc2[nH]nnc12	
	0.012		Active	Cc1cc(CC(NC(=O)N2CCC(N3Cc4ccccc4NC3=O)CC2)C(=O)N2CCC(N3CCCCC3)CC2)cc2cn[nH]c12 (racemic)	concentration at 1 h [11]: 13 nM; concentration at 1.75 h [12]: 11 nM; concentration at 0.25 h [13]: 4.7 nM; inhibition (Callithrix jacchus): Active
180	0.011	13000	Active	O=C(NC(Cc1cc(Cl)c2[nH]ncc2c1)C(=O)N1CCC(N2CCCCC2)CC1)N1CCC(N2Cc3ccccc3NC2=O)CC1 (racemic)	
	0.0073			Cc1cc(C[C@@H](NC(=O)N2CCC(N3Cc4ccccc4NC3=O)CC2)C(=O)N2CCC(N3CCCCC3)CC2)cc2cn[nH]c12 [listing 1 of 2 here]	EC50 [5]: 0.05 nM; EC50 [6]: 0.017 nM
450	0.005	25000	Active	CCc1cc(CC(NC(=O)N2CCC(N3Cc4ccccc4NC3=O)CC2)C(=O)N2CCC(N3CCCCC3)CC2)cc2cn[nH]c12 (racemic)	
